Reference: ChEMBL document CHEMBL3091319, “Chemical synthesis and biological validation of immobilized protein kinase inhibitory Leucettines” (Eur J Med Chem, 2013)
The source made the active and inactive calls. The calls are words filed in the database; no cut-off is given here.

Tests used:
[1] = Inhibition of porcine brain CK1delta/epsilon using RRKHAAIGpSAYSITA as substrate; set-up: species or system Sus scrofa
How it was run: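 Native porcine brain CK1δ/ε was assayed with the CKS phosphopeptide substrate, [γ-33P]ATP and buffer D for 30 min at 30 °C. Product was captured on P81 paper and counted by scintillation. IC50 was calculated from dose-response curves, with activity as % of the no-inhibitor control.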

[2] = molecular target: Dual specificity tyrosine-phosphorylation-regulated kinase 1A (Homo sapiens, UniProt Q13627); assay: Inhibition of human recombinant DYRK1A expressed in Escherichia coli using GRSRSRSRSRSR as substrate
Mus musculus = species on record: Mus musculus; assay: Binding affinity to GSK3 in mouse brain extracts by Western blot analysis; type: tissue-based
How it was run: (§1)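 Mouse brains homogenized and sonicated in Mops pH 7.2 buffer with β-glycerophosphate, phosphatase and protease inhibitors, spun 15 min at 17,000×g at 4 °C. Extract (1 or 2 mg total protein) rotated 30 min at 4 °C with ligand-linker coupled via amine to CNBr-activated Sepharose. Beads washed 4×, boiled 3 min in LDS/DTT, then 10% Bis-Tris SDS-PAGE and immunoblot with specific antibodies and ECL.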

[3] = molecular target: Dual specificity protein kinase CLK1 (Mus musculus, UniProt P22518); assay: Inhibition of mouse recombinant CLK1 expressed in Escherichia coli using GRSRSRSRSRSR as substrate
Dual specificity protein kinase CLK1, sequence (P22518 whole entry, the tested form may be a part): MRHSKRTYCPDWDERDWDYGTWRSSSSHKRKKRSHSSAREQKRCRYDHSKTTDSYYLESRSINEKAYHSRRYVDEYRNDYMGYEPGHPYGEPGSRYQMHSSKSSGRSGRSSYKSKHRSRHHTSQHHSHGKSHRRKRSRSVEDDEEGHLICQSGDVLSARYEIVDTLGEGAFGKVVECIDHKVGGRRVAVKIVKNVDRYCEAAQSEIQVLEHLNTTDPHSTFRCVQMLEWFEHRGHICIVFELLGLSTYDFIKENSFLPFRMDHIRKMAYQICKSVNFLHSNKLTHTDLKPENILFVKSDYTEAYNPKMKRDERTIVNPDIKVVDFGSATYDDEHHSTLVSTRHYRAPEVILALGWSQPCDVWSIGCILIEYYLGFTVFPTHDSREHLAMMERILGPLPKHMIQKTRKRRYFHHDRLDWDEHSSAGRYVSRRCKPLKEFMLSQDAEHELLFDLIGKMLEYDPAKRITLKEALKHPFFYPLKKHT
How it was run: (§2)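 Human DYRKs and mouse CLKs were expressed in E. coli as GST fusions and purified on glutathione-agarose. Each was assayed with RS peptide substrate and [γ-33P]ATP in buffer D at 30 °C for 30 min. Phosphorylation was read on P81 filters by scintillation. Activity is given as % of maximal after blank subtraction, and IC50 was derived from dose-response curves.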

[4] = molecular target: Cyclin-dependent kinase 5/CDK5 activator 1 (Homo sapiens, UniProt Q00535); assay: Inhibition of human recombinant CDK5/p25 using [gamma-33P]-ATP after 30 mins by scintillation counting; type: protein-complex assay
Cyclin-dependent kinase 5/CDK5 activator 1, sequence (Q00535 whole entry): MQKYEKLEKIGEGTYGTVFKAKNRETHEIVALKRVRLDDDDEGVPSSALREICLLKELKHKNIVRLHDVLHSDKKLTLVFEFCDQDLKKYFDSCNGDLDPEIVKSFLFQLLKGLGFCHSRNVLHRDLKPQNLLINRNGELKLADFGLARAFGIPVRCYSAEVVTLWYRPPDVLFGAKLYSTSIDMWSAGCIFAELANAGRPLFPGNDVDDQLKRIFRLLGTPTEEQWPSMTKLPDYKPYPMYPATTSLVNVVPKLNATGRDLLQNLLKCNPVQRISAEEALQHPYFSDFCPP
Cyclin-dependent kinase 5/CDK5 activator 1, sequence (Q15078 whole entry, further chain): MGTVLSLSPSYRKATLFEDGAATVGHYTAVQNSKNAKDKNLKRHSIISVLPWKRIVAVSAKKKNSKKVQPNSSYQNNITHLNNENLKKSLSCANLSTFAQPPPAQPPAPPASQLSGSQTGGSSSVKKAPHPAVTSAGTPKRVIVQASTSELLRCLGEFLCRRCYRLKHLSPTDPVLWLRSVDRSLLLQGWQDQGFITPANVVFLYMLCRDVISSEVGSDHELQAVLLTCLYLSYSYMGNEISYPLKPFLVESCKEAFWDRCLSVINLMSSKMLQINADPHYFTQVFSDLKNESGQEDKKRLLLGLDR

CDK2/Cyclin A2 = CDK2/Cyclin A2 (Homo sapiens, UniProt P24941); assay: Inhibition of human recombinant CDK2/cyclin A using [gamma-33P]-ATP after 30 mins by scintillation counting; type: protein-complex assay
How it was run: (§3)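 Native starfish M-phase CDK1/cyclin B or human recombinant CDK2 or CDK5/p25 was incubated with histone H1 (1 mg/mL) and [γ-33P]ATP in buffer D (10 mM MgCl2, 1 mM EGTA, 1 mM DTT, 25 mM Tris/HCl, heparin) at 30 °C for 30 min. BSA was added except for CDK2. Reactions were spotted on P81 paper, washed in 1% phosphoric acid and counted by scintillation. Activity is expressed as % of the no-inhibitor control with blanks subtracted. IC50 was taken from dose-response curves.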

[5] = molecular target: Glycogen synthase kinase-3 (Sus scrofa, UniProt B2LUN4+I6LNT8); assay: Inhibition of porcine brain GSK-3alpha/beta using YRRAAVPPSPSLSRHSSPHQSpEDEEE as substrate
How it was run: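 Reaction harvested onto P81 paper, washed in 1% phosphoric acid, and scintillation-counted. Blanks subtracted; activity as % of the no-inhibitor activity, with DMSO controls. IC50 from dose-response curves.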

[6] = molecular target: Dual specificity protein kinase CLK4 (Mus musculus, UniProt O35493); assay: Inhibition of mouse recombinant CLK4 expressed in Escherichia coli using GRSRSRSRSRSR as substrate
Dual specificity protein kinase CLK4, sequence (O35493 whole entry): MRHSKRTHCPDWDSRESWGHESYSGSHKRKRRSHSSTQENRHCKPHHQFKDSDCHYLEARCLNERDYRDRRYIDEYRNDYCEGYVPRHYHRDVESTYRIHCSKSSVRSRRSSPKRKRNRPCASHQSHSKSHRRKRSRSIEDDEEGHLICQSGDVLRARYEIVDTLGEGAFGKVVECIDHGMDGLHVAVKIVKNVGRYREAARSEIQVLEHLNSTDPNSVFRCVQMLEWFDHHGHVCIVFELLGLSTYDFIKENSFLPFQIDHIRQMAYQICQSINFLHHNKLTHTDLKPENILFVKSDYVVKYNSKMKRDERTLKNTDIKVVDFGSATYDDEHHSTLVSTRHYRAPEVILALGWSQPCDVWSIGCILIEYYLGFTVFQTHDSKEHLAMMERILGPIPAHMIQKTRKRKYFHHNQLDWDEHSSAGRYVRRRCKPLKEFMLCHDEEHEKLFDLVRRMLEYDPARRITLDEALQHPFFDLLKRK

[7] = molecular target: T1, Dual specificity tyrosine-phosphorylation-regulated kinase 2 (Homo sapiens, UniProt Q92630); assay: Inhibition of human recombinant DYRK2 expressed in Escherichia coli using GRSRSRSRSRSR as substrate
T1 sequence (Q92630 whole entry): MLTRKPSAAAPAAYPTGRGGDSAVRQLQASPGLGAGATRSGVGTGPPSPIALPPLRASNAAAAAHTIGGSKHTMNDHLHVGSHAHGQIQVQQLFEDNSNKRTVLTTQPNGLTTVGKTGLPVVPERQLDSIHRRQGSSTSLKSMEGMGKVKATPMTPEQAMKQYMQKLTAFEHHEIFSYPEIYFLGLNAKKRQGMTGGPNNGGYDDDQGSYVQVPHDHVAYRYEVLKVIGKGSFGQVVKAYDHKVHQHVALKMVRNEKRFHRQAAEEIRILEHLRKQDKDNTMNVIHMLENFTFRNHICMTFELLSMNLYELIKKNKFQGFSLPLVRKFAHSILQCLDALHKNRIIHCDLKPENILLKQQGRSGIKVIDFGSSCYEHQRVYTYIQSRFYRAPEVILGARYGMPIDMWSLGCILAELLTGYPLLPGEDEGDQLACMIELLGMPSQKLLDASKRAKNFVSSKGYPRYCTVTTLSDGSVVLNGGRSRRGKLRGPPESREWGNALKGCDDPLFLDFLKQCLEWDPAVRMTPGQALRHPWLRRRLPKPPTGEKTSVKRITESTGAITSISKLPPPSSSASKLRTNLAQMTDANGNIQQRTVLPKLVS

[8] = molecular target: Dual specificity tyrosine-phosphorylation-regulated kinase 1B (Homo sapiens, UniProt Q9Y463)
Dual specificity tyrosine-phosphorylation-regulated kinase 1B, sequence (Q9Y463 whole entry): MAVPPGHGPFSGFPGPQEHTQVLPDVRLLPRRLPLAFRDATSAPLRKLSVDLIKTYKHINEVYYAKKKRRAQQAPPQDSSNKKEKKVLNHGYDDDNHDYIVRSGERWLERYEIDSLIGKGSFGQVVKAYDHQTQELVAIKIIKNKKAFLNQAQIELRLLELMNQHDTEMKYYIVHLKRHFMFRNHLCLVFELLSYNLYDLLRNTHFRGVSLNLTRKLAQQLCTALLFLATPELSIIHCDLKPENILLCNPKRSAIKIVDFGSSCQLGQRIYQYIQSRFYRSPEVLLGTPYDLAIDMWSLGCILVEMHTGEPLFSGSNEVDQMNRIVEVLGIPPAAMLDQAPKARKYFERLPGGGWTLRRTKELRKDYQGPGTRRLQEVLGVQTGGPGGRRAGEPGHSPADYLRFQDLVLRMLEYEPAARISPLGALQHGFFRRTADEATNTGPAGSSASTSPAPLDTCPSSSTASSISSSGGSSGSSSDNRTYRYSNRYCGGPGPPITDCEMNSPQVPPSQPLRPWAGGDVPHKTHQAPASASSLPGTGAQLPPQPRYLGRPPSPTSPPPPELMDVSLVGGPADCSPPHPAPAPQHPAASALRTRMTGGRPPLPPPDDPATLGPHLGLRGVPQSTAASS

[9] = molecular target: Dual specificity protein kinase CLK2 (Mus musculus, UniProt O35491); assay: Inhibition of mouse recombinant CLK2 expressed in Escherichia coli using GRSRSRSRSRSR as substrate; how it was run: as §2
Dual specificity protein kinase CLK2, sequence (O35491 whole entry): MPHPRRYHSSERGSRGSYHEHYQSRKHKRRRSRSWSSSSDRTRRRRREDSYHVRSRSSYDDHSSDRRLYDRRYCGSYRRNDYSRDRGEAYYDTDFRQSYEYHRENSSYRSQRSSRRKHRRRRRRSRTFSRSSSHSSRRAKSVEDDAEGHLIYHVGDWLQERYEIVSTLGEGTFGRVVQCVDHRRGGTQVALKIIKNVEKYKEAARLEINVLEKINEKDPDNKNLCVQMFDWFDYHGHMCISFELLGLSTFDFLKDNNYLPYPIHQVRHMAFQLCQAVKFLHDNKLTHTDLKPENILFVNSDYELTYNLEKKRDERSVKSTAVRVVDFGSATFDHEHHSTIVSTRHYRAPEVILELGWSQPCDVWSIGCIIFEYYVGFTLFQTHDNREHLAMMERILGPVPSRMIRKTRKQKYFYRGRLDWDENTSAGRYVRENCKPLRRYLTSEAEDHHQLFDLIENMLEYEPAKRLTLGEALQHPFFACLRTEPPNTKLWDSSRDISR

[10] = molecular target: Dual specificity tyrosine-phosphorylation-regulated kinase 1A (Mus musculus) (UniProt Q61214); assay: Binding affinity to DYRK1A in mouse brain extracts by Western blot analysis; type: tissue-based; how it was run: as §1
[11] = Inhibition of M phase starfish oocytes CDK1/cyclin B using [gamma-33P]-ATP after 30 mins by scintillation counting; set-up: species or system Asteroidea; how it was run: as §3
CDK9/cyclin T1 = CDK9/cyclin T1 (Homo sapiens, UniProt P50750); assay: Inhibition of human recombinant CDK9/cyclin T using YSPTSPSYSPTSPSYSPTSPSKKKK as substrate; type: protein-complex assay
CDK9/cyclin T1, sequence (O60563 whole entry): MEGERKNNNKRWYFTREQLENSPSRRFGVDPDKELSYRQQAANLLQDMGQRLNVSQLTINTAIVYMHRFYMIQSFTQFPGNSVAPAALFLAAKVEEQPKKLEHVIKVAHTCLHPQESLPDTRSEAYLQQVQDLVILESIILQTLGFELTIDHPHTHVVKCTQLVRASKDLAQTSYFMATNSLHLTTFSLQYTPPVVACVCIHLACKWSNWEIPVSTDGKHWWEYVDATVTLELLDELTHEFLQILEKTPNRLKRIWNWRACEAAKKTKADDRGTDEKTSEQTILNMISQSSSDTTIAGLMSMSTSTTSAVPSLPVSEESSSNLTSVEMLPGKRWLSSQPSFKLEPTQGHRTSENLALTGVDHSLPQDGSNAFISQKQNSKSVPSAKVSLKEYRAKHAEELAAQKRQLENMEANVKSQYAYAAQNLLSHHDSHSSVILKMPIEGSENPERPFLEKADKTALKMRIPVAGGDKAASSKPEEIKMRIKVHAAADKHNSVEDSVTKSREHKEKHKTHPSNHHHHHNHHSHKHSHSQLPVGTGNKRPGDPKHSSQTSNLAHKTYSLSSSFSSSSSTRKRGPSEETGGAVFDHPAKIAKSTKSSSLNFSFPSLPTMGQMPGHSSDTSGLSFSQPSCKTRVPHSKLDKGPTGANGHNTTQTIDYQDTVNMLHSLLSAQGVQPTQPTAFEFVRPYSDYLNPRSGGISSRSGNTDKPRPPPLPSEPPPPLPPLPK
CDK9/cyclin T1, sequence (P50750 whole entry): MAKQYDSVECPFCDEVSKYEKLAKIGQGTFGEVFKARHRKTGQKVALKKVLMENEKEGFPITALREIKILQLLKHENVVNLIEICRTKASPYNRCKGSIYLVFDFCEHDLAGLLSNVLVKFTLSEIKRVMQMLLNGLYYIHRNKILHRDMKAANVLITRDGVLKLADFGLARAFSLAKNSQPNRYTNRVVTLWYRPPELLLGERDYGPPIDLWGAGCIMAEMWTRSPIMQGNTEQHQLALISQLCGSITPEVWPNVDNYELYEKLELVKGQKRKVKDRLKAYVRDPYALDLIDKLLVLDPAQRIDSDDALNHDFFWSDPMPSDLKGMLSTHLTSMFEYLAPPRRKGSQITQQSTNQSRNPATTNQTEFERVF
How it was run: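 CDK9/cyclin T was human recombinant, made in insect cells. It was run like the CDK1 radiometric assay: buffer D with [γ-33P]ATP, 30 min at 30 °C, CDK7/9 tide peptide substrate, P81 capture and scintillation counting. IC50 came from dose-response curves relative to a DMSO control.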

[12] = molecular target: Dual specificity protein kinase CLK3 (Mus musculus, UniProt O35492); assay: Inhibition of mouse recombinant CLK3 expressed in Escherichia coli using GRSRSRSRSRSR as substrate; how it was run: as §2
Dual specificity protein kinase CLK3, sequence (O35492 whole entry): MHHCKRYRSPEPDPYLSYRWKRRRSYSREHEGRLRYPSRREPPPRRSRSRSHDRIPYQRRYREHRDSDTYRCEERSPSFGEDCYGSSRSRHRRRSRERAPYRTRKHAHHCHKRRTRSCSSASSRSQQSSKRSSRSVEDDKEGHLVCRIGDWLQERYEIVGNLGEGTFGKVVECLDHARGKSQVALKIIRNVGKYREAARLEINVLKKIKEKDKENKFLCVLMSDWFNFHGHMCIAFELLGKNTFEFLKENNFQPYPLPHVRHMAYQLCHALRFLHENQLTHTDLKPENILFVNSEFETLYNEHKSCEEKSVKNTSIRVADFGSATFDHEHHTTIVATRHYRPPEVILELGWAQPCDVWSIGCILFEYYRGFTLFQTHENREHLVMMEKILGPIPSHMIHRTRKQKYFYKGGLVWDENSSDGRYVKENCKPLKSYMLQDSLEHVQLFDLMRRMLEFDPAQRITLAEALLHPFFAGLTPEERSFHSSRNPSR

[13] = molecular target: T2, Dual specificity tyrosine-phosphorylation-regulated kinase 3 (Homo sapiens, UniProt O43781); assay: Inhibition of human recombinant DYRK3 expressed in Escherichia coli using GRSRSRSRSRSR as substrate
T2 sequence (O43781 whole entry): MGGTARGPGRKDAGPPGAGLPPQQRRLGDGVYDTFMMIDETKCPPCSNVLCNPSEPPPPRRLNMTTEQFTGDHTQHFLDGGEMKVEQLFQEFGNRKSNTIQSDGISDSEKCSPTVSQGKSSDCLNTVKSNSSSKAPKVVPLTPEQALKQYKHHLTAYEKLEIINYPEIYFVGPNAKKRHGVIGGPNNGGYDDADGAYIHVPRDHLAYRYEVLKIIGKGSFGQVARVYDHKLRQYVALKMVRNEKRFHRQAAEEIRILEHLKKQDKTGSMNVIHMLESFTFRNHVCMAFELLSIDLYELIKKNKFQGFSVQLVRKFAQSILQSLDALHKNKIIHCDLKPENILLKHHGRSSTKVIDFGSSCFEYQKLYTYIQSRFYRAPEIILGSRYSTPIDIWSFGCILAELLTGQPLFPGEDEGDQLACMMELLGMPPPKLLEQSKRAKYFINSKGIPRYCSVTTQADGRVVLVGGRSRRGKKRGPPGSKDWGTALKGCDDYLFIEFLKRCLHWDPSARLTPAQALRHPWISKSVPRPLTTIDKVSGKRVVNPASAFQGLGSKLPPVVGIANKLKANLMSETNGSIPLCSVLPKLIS

## NCCOCCOCCOc1ccc(NC2=N/C(=C\c3ccccc3)C(=O)N2)cc1
[1]
  IC50: > 10 µM
[2]
  IC50: 8.5 µM
Mus musculus
  Activity: Active
[3]
  IC50: > 10 µM
[4]
  IC50: > 10 µM
CDK2/Cyclin A2
  IC50: > 10 µM
[5]
  IC50: 40 µM
[6]
  IC50: > 10 µM
[7]
  IC50: > 10 µM
[8]
  IC50: > 10 µM
[9]
  IC50: > 10 µM
[10]
  Activity: Active
[11]
  IC50: > 10 µM
CDK9/cyclin T1
  IC50: > 10 µM
[12]
  IC50: > 10 µM
[13]
  IC50: > 10 µM

## NCCOCCOCCO
[1]
  IC50: > 10 µM
[2]
  IC50: > 10 µM
[3]
  IC50: > 10 µM
[4]
  IC50: > 10 µM
CDK2/Cyclin A2
  IC50: > 10 µM
[5]
  IC50: > 10 µM
[6]
  IC50: > 10 µM
[7]
  IC50: > 10 µM
[8]
  IC50: > 10 µM
[9]
  IC50: > 10 µM
[11]
  IC50: > 10 µM
CDK9/cyclin T1
  IC50: > 10 µM
[12]
  IC50: > 10 µM
[13]
  IC50: > 10 µM

## O=C1NC(Nc2ccccc2)=N/C1=C\c1ccccc1
[1]
  IC50: > 10 µM
[2]
  IC50: > 100 µM
[3]
  IC50: > 10 µM
[4]
  IC50: > 10 µM
CDK2/Cyclin A2
  IC50: > 10 µM
[5]
  IC50: > 100 µM
[6]
  IC50: > 10 µM
[7]
  IC50: > 10 µM
[8]
  IC50: > 10 µM
[9]
  IC50: > 10 µM
[11]
  IC50: > 10 µM
CDK9/cyclin T1
  IC50: > 10 µM
[12]
  IC50: > 10 µM
[13]
  IC50: > 10 µM

## NCCOCCOCCOc1ccc(NC2=N/C(=C\c3ccc4c(c3)OCO4)C(=O)N2)cc1
[1]
  IC50: > 10 µM
[2]
  IC50: 0.05 µM
Mus musculus
  Activity: Active
[3]
  IC50: 0.075 µM
[4]
  IC50: > 10 µM
CDK2/Cyclin A2
  IC50: > 10 µM
[5]
  IC50: 0.27 µM
[6]
  IC50: 0.081 µM
[7]
  IC50: 0.15 µM
[8]
  IC50: 0.11 µM
[9]
  IC50: 0.28 µM
[10]
  Activity: Active
[11]
  IC50: > 10 µM
CDK9/cyclin T1
  IC50: 7.4 µM
[12]
  IC50: 0.81 µM
[13]
  IC50: 0.2 µM

## O=C1NC(Nc2ccccc2)=N/C1=C\c1ccc2c(c1)OCO2
[1]
  IC50: > 10 µM
[3]
  IC50: 0.035 µM
CDK2/Cyclin A2
  IC50: > 10 µM
[5]
  IC50: 0.73 µM
[9]
  IC50: 0.32 µM
[11]
  IC50: > 10 µM
CDK9/cyclin T1
  IC50: > 10 µM
[12]
  IC50: 3 µM

## NCCOCCOCCOCCOc1ccc(NC2=N/C(=C\c3ccc4c(c3)OCO4)C(=O)N2)cc1
[1]
  IC50: > 10 µM
[2]
  IC50: 0.028 µM
Mus musculus
  Activity: Active
[3]
  IC50: 0.061 µM
[4]
  IC50: > 10 µM
CDK2/Cyclin A2
  IC50: > 10 µM
[5]
  IC50: 0.2 µM
[6]
  IC50: 0.061 µM
[7]
  IC50: 0.13 µM
[8]
  IC50: 0.072 µM
[9]
  IC50: 0.21 µM
[10]
  Activity: Active
[11]
  IC50: > 10 µM
CDK9/cyclin T1
  IC50: 3.7 µM
[12]
  IC50: 0.55 µM
[13]
  IC50: 0.18 µM
